Screening results from PubChem BioAssay.
INS promoter act: TRM-6 insulin promoter activation; TRM-6 cells, insulin promoter eGFP reporter, imaging; plate-scaled: unstimulated 0, stimulated control 100; activation, % at 2 µM; actives 0.81% (n = 130,000);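 active = activation at 2 µM above a set limit, confirmed on inspection of the cell images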;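 note: share of cells whose green reporter signal exceeds an intensity cutoff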
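material = TRM-6 human fetal islet cells, insulin promoter–eGFP reporter | input = 1,000 TRM-6 cells seeded per well | benchmarks = stimulated versus unstimulated wells as plate controls | measured by = automated fluorescence imaging of paraformaldehyde-fixed, Hoechst-counterstained cells, green channel | schedule = compound exposure 48 h, 37 °C | reagent = tamoxifen at 0.75 µM added at seeding for reporter induction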
Active calls of the source: *; [ ] = dose if it differs, or a comment. The full list was thinned out, with hits kept by preference.

SMILES | INS promoter act
O=C(O)CC(c1ccccc1)c1ccccc1 | 0
Cc1cc(Br)c(NC(=O)CCl)c(Br)c1 | 3
COC(=O)C1=C(C)Nc2nnnn2C1c1cccs1 (stereo not given) | 243
COc1ccc(C2Nc3ccccc3C(=O)N2c2ccccc2)cc1COc1ccccn1 (stereo not given) | 220*
COc1ccccc1NC(=O)Cc1noc(CSc2nnc(C(F)(F)F)n2C)n1 | 121
O=C(c1cccc(S(=O)(=O)N2CCCC2)c1)c1cccc(S(=O)(=O)N2CCCC2)c1 | 0
CNC(=O)CSc1nnnn1-c1cc(C)ccc1C | 0
Cc1ccc(OCCOCCOc2cccc3cccnc23)c(Br)c1 | 8
Cc1c(N2C(=O)SC(CC(=O)O)C2=O)c(=O)n(-c2ccccc2)n1C (stereo not given) | 0
CCc1ccc(/C=C2/C(=O)N(CC)C(=S)N2C)s1 | -69
Cc1sc(NC(=O)c2ccccc2F)c(CN2CCCCC2)c1C | 485*
O=S(=O)(c1ccc2c(c1)nc(COc1ccc(Cl)cc1)n2CC1CCCO1)N1CCOCC1 (stereo not given) | -100
CC(=O)c1ccc(N2CCN(C(=S)Nc3cccc(F)c3)CC2)cc1 | 138*
O=C(O)C1C2CCC(C2)C1C(=O)NCc1ccco1 (stereo not given) | -9
CC1(C)CC(=O)c2cnc(NC(=O)CSc3nc4ccccc4o3)nc2C1 | 523*
O=C(CNCCCO)Nc1cc(C(F)(F)F)cc(NC(=O)CNCCCO)c1Cl | 3
CC(C)C(C(=O)Nc1ccc(S(=O)(=O)N2CCOCC2)cc1)N1C(=O)c2ccccc2C1=O (stereo not given) | 4
COc1ccc(NC(=O)C2CCCN2C(=O)Nc2ccccc2)cc1OC (stereo not given) | -7
CCN(CC)C(NC(=O)c1ccccc1)C(=O)c1ccccc1 (stereo not given) | -3
CNC(=S)Nc1ccc(Br)cc1 | 5
O=C(COc1ccc(/C=N/NS(=O)(=O)c2ccccc2)cc1)N1CCOCC1 | 0
Cc1ccccc1N1C(=O)CC2(CCCC2)CC1=O | 115
Cc1ccc(/C=C(\C#N)c2nc3ccccc3[nH]2)s1 | -96
Cc1sc(-c2ccncc2)nc1OC(=O)c1ccccc1 | 4
COc1ccc(Nc2nc(NC(C)(C)C)nc(N3CCOCC3)n2)c(OC)c1 | 5
SMILES | INS promoter act
COc1ccccc1N1CCN(C2CCN(C(=O)COc3cccc(C)c3)CC2)CC1 | -4
CC(=NC1CC1)C1=C(O)c2ccccc2C1=O | 6
CCCCOc1ccc(NC(=O)Cn2c(=O)ccc3c(C)cc(C)nc32)cc1 | 3
COC(=O)c1cc2sccc2n1CC(=O)N1CCCc2ccccc21 | 193*
Cn1nc(C(=O)NCc2ccc(F)cc2)c2ccccc2c1=O | 60
COc1cc(S(=O)(=O)Nc2ccc(C)cc2)ccc1N=Cc1c(C)[nH]n(-c2ccccc2)c1=O | -72
O=C(NCC1CCCO1)c1cc(-c2ccc(Cl)cc2Cl)on1 (stereo not given) | 86*
N#C/C(=C/c1cccs1)c1nc2ccccc2[nH]1 | -75
CCN(CC)c1ccc(N=Cc2c(C)[nH]c3ccccc23)cc1 | 108
Cc1ccc(C(=O)NNC(=O)CSc2nnc(-c3ccccc3)n2Cc2ccccc2)cc1 | -7
Cc1nn(-c2cc(N3CCCC3)ccc2[N+](=O)[O-])c(=O)c2ccccc12 | 134*
CCOc1ccc(-c2cc(C(=O)N3CCN(c4ccccn4)CC3)c3ccccc3n2)cc1 | 740*
CCc1noc(C)c1C(=O)NCCc1ccc(OC)c(OC)c1 | -9
CCc1nc2ccccc2c2nc3ccccc3n12 | -6
COC(=O)CC1SC(=O)NC1=Nc1ccccc1 (stereo not given) | -9
Cc1cccc(-n2c(-c3ccco3)n[nH]c2=S)c1 | -8
CCCN1C(=O)/C(=C/c2ccncc2)SC1=S | -7
CCC(=O)Nc1nc(C)c(C(=O)NC2CCCCC2)s1 | 127
O=C(CSc1ncn[nH]1)NC1CCCc2ccccc21 (stereo not given) | 0
c1ccc(-c2nnc(-c3cccc(-c4nnc(-c5ccccc5)o4)c3)o2)cc1 | 110
O=C(CCCn1c(=O)[nH]c2cc(Cl)ccc2c1=O)NCCCN1CCCC1 | -8
O=C(/C=C/c1ccc(OC2CSC2)cc1)c1ccc(Cl)cc1 | 4
C=CCn1c(Cc2cccs2)nnc1SC/C=C/c1ccccc1 | 81*
CCOC(=O)C1CCCN(C(=O)CCc2ccccc2)C1 (stereo not given) | -78
COc1cc(OC)cc(-c2nc(N)n[nH]2)c1 | 189
SMILES | INS promoter act
O=C(CC1Sc2ccccc2NC1=O)c1ccc(Br)cc1 (stereo not given) | 8
Nc1c(C(=O)Nc2nccs2)sc2nc(-c3cccs3)cc(C(F)(F)F)c12 | 182*[may fluoresce]
Cc1ccc(S(=O)(=O)N2CCN(Cc3nc4sc5c(c4c(=O)[nH]3)CCCC5)CC2)cc1 | 8
O=C(/C=C/c1ccc(N2CCC(c3ccccc3)=N2)cc1)c1ccccc1 | 456*
O=C(/C=C/c1ccc([N+](=O)[O-])cc1)OCc1cnc(-c2ccccc2)o1 | 0
CC(C)OC(=O)NS(=O)(=O)c1cccc([N+](=O)[O-])c1 | 0
CCCC(C(=O)NC1CCCCC1)N(Cc1ccco1)C(=O)CNS(=O)(=O)c1ccccc1 (stereo not given) | 77*
CCOC(=O)c1sc2nc(C)[nH]c(=S)c2c1C | -79
O=C(CCN1C(=O)/C(=C/C=C/c2ccccc2)SC1=S)Nc1cccnc1 | -5
Cc1ccc(-c2nnn(CC(=O)N(CC3CCCO3)C(C(=O)NC3CCCC3)c3ccc(O)cc3)n2)o1 (stereo not given) | 7
CCc1cccc(C)c1NC(=S)NCc1ccc2[nH]c(C)cc2c1 | -71
Cc1ccc(CNC(=O)Cn2cccc2C(=O)c2ccccc2)cc1 | 5
Cc1ccc(C2C(C#N)=C(N)SC(N)=C2C#N)c(C)c1 | -4
CCN(Cc1ccccc1)C(=O)Cn1c(=O)n(-c2ccc(OC)cc2OC)c(=O)c2c(C)c(C)sc21 | 0
COc1ccc(NC(=O)C(NC(=O)CC2NC(=O)NC2=O)c2ccccc2)cc1 (stereo not given) | 0
O=C(Nc1c(C(=O)NCc2ccco2)cnn1-c1ccccc1)c1cccc(F)c1 | 287*
Cc1ccc(-c2cc(C(=O)N/N=C/c3c(C)nn(C)c3C)c3ccccc3n2)cc1C | 5
CCC(C(=O)NC1CCCC1)N(C(=O)Cn1nnc(-c2ccc(C)o2)n1)c1cnc2ccccc2c1 (stereo not given) | 160*
Cn1c(N)c(C(=O)COC(=O)c2ccc3c(c2)OCCO3)c(=O)n(C)c1=O | -10
Cc1cccc(N2CCN(C(=O)c3ccc4ncsc4c3)CC2)c1C | -5
COc1ccc(NC(=O)/C=C/c2ccccc2)c([N+](=O)[O-])c1 | -9
N#Cc1ccc(NC(=O)COC(=O)C2Cc3ccccc3CN2C(=O)c2ccccc2)cc1 (stereo not given) | -3
CCOC(=O)c1oc2ccc(CNC(C)(C)C)c(Cl)c2c1C | 431*
Cc1c(Cl)cccc1NCC(=O)NN=C1CCCC1 | 337*
Cc1nn(-c2cc(N3CCOCC3)ccc2N)c(=O)c2ccccc12 | 6
O=C(CCCCCCCC(=O)NCC1CCCO1)NCC1CCCO1 (stereo not given) | -3
Cc1cc(-n2nc(C)cc2C)nc(N)n1 | -8
C=C(C)c1cccc(C(C)(C)NC(=O)N(C)C2CCN(C)CC2)c1 | 260*
